Measurements from different studies.
Compare with care: the assays were run in different laboratories.
Medium: plasma

CC(C)[C@H](N)C(=O)NCCCS(=O)(=O)O  AUC(0-t) (human; oral, 256.5 mg, multiple doses, twice daily, fasted): 11200 ng·h/mL
N=C(N)NCCC[C@@H](NC(=O)[C@@H](N)Cc1ccccc1)C(=O)N[C@@H](Cc1ccccc1)C(=O)N[C@@H](CCCCN)C(N)=O  AUC(0-t) (human; subcutaneous, 25 mg, patients): 4620 ng·h/mL
Cc1ncc2n1-c1ccc(Cl)cc1C(c1ccccc1F)=NC2  AUC (male human; oral, 7.5 mg): 117 ng·h/mL
CN(C)CCc1c[nH]c2ccccc12  AUC(0-inf) (human; intravenous, 9 mg, healthy volunteers, infusion): 5.87 ng·h/mL
c1cc([C@H]2CC[C@]3(CC2)OO[C@]2(O3)C3CC4CC(C3)CC2C4)ccc1OCCN1CCOCC1  AUC(0-inf) (human; oral, 200 mg, patients): 3180 ng·h/mL
CC(=C/C=C/C(C)=C/C(=O)O)/C=C1\CCCc2ccccc21  AUC(0-inf) (human; oral, 20 mg, single dose, fasted, healthy volunteers): 827 ng·h/mL
COc1ccc(C[C@@H]2NC(=O)[C@H]([C@@H](C)O)NC(=O)[C@@H]3[C@@H]4CCN3C(=O)[C@@H]3Cc5cn(c6ccc(F)cc56)CCCCCCN(Cc5ccc(cc5)CCNC(=O)[C@]5(C)CCCN5C2=O)C(=O)CCC(=O)N[C@@H](C)C(=O)N[C@H](CNC(=O)CCCCC[N+](C)(C)C)C(=O)N[C@@H](Cc2cccc(c2)CNC(=O)CO4)C(=O)N3)cc1  AUC(0-t) (human; oral, 200 mg, single dose): 0.481 µM·h
OCc1ncc2n1-c1ccc(Cl)cc1C(c1ccccc1F)=NC2  AUC(0-inf) (human; oral, 2 mg): 9.63 ng·h/mL
C=C(C)[C@@H]1CC[C@]2(NCCN3CCS(=O)(=O)CC3)CC[C@]3(C)[C@H](CC[C@@H]4[C@@]5(C)CC=C(C6=CC[C@@](COc7ncccc7C#N)(C(=O)O)CC6)C(C)(C)[C@@H]5CC[C@]43C)[C@@H]12  AUC(0-inf) (human; oral, 100 mg, fasted, tablet): 28000 ng·h/mL
C=CCNc1c(O)cc2c(O)c1C[C@@H](C)C[C@H](OC)[C@H](O)[C@@H](C)/C=C(\C)[C@H](OC(N)=O)[C@@H](OC)/C=C\C=C(/C)C(=O)N2  AUC(0-inf) (human; intravenous, 400 mg/m², patients, infusion): 11700 ng·h/mL
